# Assay results reported in ChEMBL document CHEMBL1649422, “Synthesis and molecular modeling of novel tetrahydro-β-carboline derivatives with phosphodiesterase 5 inhibitory and anticancer properties” (J Med Chem, 2011).
# Experiments:
# MDA-MB-231 [1] = assay: Growth inhibition of human MDA-MB-231 cells at 10 uM after 72 hrs by luminescence assay; format: functional; conditions: MDA-MB-231, 72 h
# MDA-MB-231 [2] = assay: Growth inhibition of human MDA-MB-231 cells after 72 hrs by luminescence assay; format: functional, cell-based; conditions: MDA-MB-231, 72 h
# Method in brief: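 MDA-MB-231 cells grown in RPMI 1640 with 5% FBS, 2 mM glutamine and antibiotics at 37 °C, 5% CO2. Cells were harvested at 70–90% confluence, used only if viability >95%, and seeded at 5000 cells/well. Dosing followed 18–24 h later, with final DMSO 0.1%. Viability was read after 72 h by CellTiter-Glo luminescence. IC50 came from eight concentrations in quadruplicate, fitted to a four-parameter logistic.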
# [3] = biological target: T1, cGMP-specific 3',5'-cyclic phosphodiesterase (Homo sapiens, UniProt O76074); assay: Inhibition of human recombinant PDE5 at 10 uM after 30 mins by fluorescence polarization assay
# [4] = biological target: T1, cGMP-specific 3',5'-cyclic phosphodiesterase; assay: Inhibition of human recombinant PDE5 after 30 mins by fluorescence polarization assay
# Method in brief: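 Recombinant human PDE5A at 12.5 units/mL was preincubated 30 min with compound or vehicle. Then 50 nM TAMRA-cGMP was added and the mix incubated 1.5 h at 30 °C. IMAP binding reagent was added for 30 min at 30 °C and fluorescence polarization read. IC50 came from a 10-concentration series in quadruplicate, fitted to a four-parameter logistic.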
# [5] = biological target: T1, cGMP-specific 3',5'-cyclic phosphodiesterase; assay: Inhibition of human recombinant PDE5A-mediated hydrolysis of cGMP after 30 mins by fluorescence polarization assay
# [6] = biological target: T2, cGMP-inhibited 3',5'-cyclic phosphodiesterase 3B (Homo sapiens, UniProt Q13370); assay: Inhibition of human recombinant PDE3B-mediated hydrolysis of cAMP after 30 mins by fluorescence polarization assay
# T2 sequence (Q13370 whole entry): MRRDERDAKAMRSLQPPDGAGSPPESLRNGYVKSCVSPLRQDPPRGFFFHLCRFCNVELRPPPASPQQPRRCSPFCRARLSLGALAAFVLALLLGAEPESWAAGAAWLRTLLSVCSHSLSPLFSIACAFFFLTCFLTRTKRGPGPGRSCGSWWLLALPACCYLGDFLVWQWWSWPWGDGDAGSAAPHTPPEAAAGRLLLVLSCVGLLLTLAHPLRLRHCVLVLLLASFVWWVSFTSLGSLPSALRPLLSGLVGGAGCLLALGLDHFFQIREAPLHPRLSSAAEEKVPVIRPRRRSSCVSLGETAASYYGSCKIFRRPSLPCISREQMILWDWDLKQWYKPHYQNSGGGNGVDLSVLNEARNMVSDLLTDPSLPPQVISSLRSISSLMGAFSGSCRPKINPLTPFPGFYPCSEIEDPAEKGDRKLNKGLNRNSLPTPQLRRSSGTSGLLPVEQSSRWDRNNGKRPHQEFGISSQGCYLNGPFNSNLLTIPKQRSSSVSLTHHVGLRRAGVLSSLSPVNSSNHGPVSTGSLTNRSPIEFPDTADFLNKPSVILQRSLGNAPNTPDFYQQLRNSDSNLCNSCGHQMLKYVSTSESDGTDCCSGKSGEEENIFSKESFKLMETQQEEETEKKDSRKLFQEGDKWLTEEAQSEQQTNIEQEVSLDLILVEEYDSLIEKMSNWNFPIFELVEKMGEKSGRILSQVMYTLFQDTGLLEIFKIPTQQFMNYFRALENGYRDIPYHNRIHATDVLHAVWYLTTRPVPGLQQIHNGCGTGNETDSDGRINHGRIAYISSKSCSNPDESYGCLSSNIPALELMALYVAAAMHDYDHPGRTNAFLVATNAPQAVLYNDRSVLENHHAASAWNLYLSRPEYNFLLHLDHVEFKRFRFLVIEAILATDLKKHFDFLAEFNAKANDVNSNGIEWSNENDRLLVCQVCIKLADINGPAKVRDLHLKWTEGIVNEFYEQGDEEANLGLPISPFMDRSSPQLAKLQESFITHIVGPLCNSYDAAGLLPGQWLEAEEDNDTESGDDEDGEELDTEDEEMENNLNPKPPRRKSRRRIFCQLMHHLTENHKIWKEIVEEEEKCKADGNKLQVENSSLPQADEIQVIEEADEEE
# Method in brief: (§1)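 Recombinant human enzyme levels were PDE3B 10 units/mL, PDE4B 400 units/mL and PDE11A 50 units/mL. Enzyme was preincubated with compound or vehicle for 30 min. Substrate was then added: 50 nM TAMRA-cGMP and/or 50 nM fluorescein-cAMP. Reactions ran 1.5 h at 30 °C, followed by IMAP binding reagent for 30 min at 30 °C. Fluorescence polarization was read. IC50 came from a 10-concentration series in quadruplicate, fitted to a four-parameter logistic.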
# [7] = biological target: T2, cGMP-inhibited 3',5'-cyclic phosphodiesterase 3B; assay: Inhibition of human recombinant PDE3B-mediated hydrolysis of cGMP after 30 mins by fluorescence polarization assay; method in brief: as §1
# [8] = biological target: 3',5'-cyclic-AMP phosphodiesterase 4B (Homo sapiens, UniProt Q07343); assay: Inhibition of human recombinant PDE4B-mediated hydrolysis of cAMP after 30 mins by fluorescence polarization assay
# Sequence of 3',5'-cyclic-AMP phosphodiesterase 4B (Q07343 whole entry): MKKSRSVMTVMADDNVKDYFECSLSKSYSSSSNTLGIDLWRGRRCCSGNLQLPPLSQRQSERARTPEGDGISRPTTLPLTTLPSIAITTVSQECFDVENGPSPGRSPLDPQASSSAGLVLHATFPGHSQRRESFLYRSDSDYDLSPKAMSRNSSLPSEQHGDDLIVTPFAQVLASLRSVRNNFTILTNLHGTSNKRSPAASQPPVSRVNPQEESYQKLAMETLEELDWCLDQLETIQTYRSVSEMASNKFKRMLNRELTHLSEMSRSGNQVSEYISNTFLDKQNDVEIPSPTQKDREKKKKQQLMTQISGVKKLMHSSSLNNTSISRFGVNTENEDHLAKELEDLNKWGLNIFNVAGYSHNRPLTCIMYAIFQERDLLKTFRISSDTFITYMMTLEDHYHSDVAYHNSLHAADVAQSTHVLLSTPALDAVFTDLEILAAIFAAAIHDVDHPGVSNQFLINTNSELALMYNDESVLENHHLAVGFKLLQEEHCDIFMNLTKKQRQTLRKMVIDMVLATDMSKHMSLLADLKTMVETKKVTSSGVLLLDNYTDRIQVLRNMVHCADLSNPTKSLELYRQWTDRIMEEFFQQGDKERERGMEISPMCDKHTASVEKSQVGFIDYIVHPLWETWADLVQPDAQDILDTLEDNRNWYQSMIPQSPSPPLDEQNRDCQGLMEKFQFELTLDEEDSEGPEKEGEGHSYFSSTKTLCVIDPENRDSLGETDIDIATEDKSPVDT
# Method in brief: as §1, with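 “fluorescein-cAMP.” for “fluorescein-cAMP. Reactions ran 1.5 h at 30 °C, followed by IMAP binding reagent for 30 min at 30 °C.”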
# [9] = biological target: T3, Dual 3',5'-cyclic-AMP and -GMP phosphodiesterase 11A (Homo sapiens, UniProt Q9HCR9); assay: Inhibition of human recombinant PDE11A-mediated hydrolysis of cAMP after 30 mins by fluorescence polarization assay
# T3 sequence (Q9HCR9 whole entry): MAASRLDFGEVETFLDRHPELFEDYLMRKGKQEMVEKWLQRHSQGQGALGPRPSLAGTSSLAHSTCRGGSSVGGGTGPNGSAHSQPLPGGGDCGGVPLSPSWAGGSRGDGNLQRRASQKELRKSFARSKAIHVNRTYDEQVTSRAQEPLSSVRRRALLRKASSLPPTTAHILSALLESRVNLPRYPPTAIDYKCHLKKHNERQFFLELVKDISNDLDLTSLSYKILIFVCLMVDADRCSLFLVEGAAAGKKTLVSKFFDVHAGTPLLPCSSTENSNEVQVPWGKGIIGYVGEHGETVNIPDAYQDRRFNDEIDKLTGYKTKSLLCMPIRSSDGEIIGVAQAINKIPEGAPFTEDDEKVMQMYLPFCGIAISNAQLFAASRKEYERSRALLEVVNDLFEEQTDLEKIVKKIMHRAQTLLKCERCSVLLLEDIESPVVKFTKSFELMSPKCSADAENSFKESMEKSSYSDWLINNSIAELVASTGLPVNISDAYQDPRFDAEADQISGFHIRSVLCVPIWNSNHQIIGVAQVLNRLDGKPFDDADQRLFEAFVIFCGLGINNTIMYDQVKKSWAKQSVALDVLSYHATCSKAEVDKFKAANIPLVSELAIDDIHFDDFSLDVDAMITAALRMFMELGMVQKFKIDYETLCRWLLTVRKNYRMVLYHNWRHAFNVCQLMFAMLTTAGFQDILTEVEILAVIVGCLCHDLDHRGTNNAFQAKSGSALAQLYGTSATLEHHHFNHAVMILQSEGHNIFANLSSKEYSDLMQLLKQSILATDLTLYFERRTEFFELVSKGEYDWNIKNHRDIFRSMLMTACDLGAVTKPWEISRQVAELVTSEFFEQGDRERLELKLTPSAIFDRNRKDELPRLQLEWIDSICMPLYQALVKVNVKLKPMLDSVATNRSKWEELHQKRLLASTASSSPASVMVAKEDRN
# Method in brief: as §1, with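 “fluorescein-cAMP.” for “fluorescein-cAMP. Reactions ran 1.5 h at 30 °C, followed by IMAP binding reagent for 30 min at 30 °C.”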
# [10] = biological target: T3, Dual 3',5'-cyclic-AMP and -GMP phosphodiesterase 11A; assay: Inhibition of human recombinant PDE11A-mediated hydrolysis of cGMP after 30 mins by fluorescence polarization assay
# Method in brief: as §1, with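 “fluorescein-cAMP.” for “fluorescein-cAMP. Reactions ran 1.5 h at 30 °C, followed by IMAP binding reagent for 30 min at 30 °C.”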
Compound,IC50 (MDA-MB-231 [2]),inhibition [3],IC50 [4],IC50 [5],IC50 [6],IC50 [7],IC50 [8],IC50 [9],IC50 [10],inhibition at 10 µM (MDA-MB-231 [1])
CCCCN1CC(=O)N2[C@@H](c3ccc(Cl)cc3Cl)c3[nH]c4ccccc4c3C[C@@H]2C1=O,1.2 µM,69%,1.11 µM,–,–,–,–,–,–,65%
CN1CC(=O)N2[C@@H](c3ccc(Cl)cc3Cl)c3[nH]c4ccccc4c3C[C@H]2C1=O,7.1 µM,82%,0.85 µM,–,–,–,–,–,–,70%
CN1CC(=O)N2[C@@H](c3ccc(Cl)cc3Cl)c3[nH]c4ccccc4c3C[C@@H]2C1=O,3.26 µM,90%,1.2 µM,–,–,–,–,–,–,65%
CC(C)(C)N1C(=O)[C@@H]2Cc3c([nH]c4ccccc34)[C@H](c3ccc(Cl)c(Cl)c3)N2C1=O,1.43 µM,80%,2.31 µM,–,–,–,–,–,–,70%
CC(C)(C)N1C(=O)[C@H]2Cc3c([nH]c4ccccc34)[C@@H](c3ccc(Cl)cc3Cl)N2C1=O,2.26 µM,80%,0.59 µM,–,–,–,–,–,–,68%
CC(C)(C)N1C(=O)[C@H]2Cc3c([nH]c4ccccc34)[C@H](c3ccc(Cl)cc3Cl)N2C1=O,0.64 µM,73%,1.48 µM,–,–,–,–,–,–,65%
CN1CC(=O)N2[C@H](c3ccc4c(c3)OCO4)c3[nH]c4ccccc4c3C[C@@H]2C1=O,–,–,–,–,> 50 µM,> 50 µM,–,–,–,–
CCCCN1CC(=O)N2[C@@H](c3ccc(Cl)cc3Cl)c3[nH]c4ccccc4c3C[C@H]2C1=O,3.28 µM,78%,4.46 µM,–,–,–,–,–,–,82%
CCN1CC(=O)N2[C@@H](c3ccc(Cl)cc3Cl)c3[nH]c4ccccc4c3C[C@@H]2C1=O,1.54 µM,90%,0.26 µM,–,–,–,–,–,–,66%

# More lines, in order of falling IC50 [4], values ahead:
IC50 (MDA-MB-231 [2]),inhibition [3],IC50 [4],IC50 [5],IC50 [6],IC50 [7],IC50 [8],IC50 [9],IC50 [10],Compound,inhibition at 10 µM (MDA-MB-231 [1])
1.26 µM,95%,0.07 µM,–,–,–,–,–,–,CC(C)(C)N1C(=O)[C@@H]2Cc3c([nH]c4ccccc34)[C@@H](c3ccc(Cl)cc3Cl)N2C1=O,69%
–,95%,0.01 µM,0.01 µM,> 50 µM,> 50 µM,34 µM,2 µM,0.31 µM,CCN1C(=O)[C@H]2Cc3c([nH]c4ccccc34)[C@@H](c3ccc(Cl)cc3Cl)N2C1=O,39%
5.37 µM,95%,0.007 µM,0.007 µM,> 50 µM,> 50 µM,3.6 µM,13 µM,1.5 µM,CCN1C(=O)[C@@H]2Cc3c([nH]c4ccccc34)[C@@H](c3ccc(Cl)cc3Cl)N2C1=O,68%
–,91%,0.002 µM,0.002 µM,> 50 µM,> 50 µM,> 50 µM,0.104 µM,0.011 µM,CCN1CC(=O)N2[C@H](c3ccc(Cl)cc3Cl)c3[nH]c4ccccc4c3C[C@@H]2C1=O,30%
